Experimental data of several laboratories.
Each line is one published result; the experiments were not run side by side.
Target: Calcium/calmodulin-dependent protein kinase type II subunit alpha (CAMK2A, Homo sapiens, UniProt Q9UQM7)

| Structure (SMILES) | observed | mode | technique | tested at | quantity | value |
| --- | --- | --- | --- | --- | --- | --- |
| Cn1c2c(Cl)c(Cl)ccc2c2cc[nH]c(=O)c21 | thermal stability | – | DSF | 10 µM | ΔTm | 0.4 °C |
| CSc1nc(C)c(-c2ccnc(Nc3ccc(N4CCOCC4)cc3)c2)[nH]1 | enzyme activity | inhibitor | – | 10 µM | inhibition | -5.7% |
| COc1cc2ncnc(Nc3ccc(Oc4ccccc4)c(C)c3C)c2cc1OC | enzyme activity | inhibitor | – | 1 µM | inhibition | 0% |
| Cc1noc([C@H]2C[C@@H](c3ccc(C(F)(F)F)cc3)CN(C(=O)N3CCS(=O)(=O)C3)C2)n1 | cell-free assay | – | competition with immobilised ligand | 1 µM | remaining binding | 100% |
| CC(C)(C)c1nc(-c2cccc(NS(=O)(=O)c3c(F)cccc3F)c2F)c(-c2ccnc(N)n2)s1 | enzyme activity | inhibitor | radiometric | 1 µM | remaining activity | 81% |
| CCC(=N\O)/C(C)=C/c1ccc(F)cc1 | cell-free assay | – | competition with immobilised ligand | 1 µM | remaining binding | 81% |
| O=C1NC(=O)c2cc(Nc3ccc(F)cc3)c(Nc3ccc(F)cc3)cc21 | cell-free assay | inhibitor | – | 0.5 µM | remaining signal | 103% |
| Cn1c2c(c3ccc(Cl)c(Cl)c31)C(C#N)C1(CCNCC1)NC2=O (racemic) | thermal stability | – | DSF | 10 µM | ΔTm | 1.2 °C |
| Cc1cc(-n2nc(Cc3cc(F)cc(C(F)(F)F)c3)nc2C)ccc1C(N)=O | cell-free assay | – | competition with immobilised ligand | 1 µM | remaining binding | 99% |
| O=C(Nc1cnn(-c2csc(C(=O)NC3COC3)c2)c1)Nc1c(F)cccc1Cl | enzyme activity | inhibitor | – | 5 µM | remaining activity | 99.4% |
| CC/C(=N\NC(=O)NCc1cccc(O)c1)c1ccc(O)c(C)c1O | enzyme activity | inhibitor | – | 0.1 µM | inhibition | -1.9% |
| Cn1c2c(Cl)c(Cl)ccc2c2cc(N)[nH]c(=O)c21 | thermal stability | – | DSF | 10 µM | ΔTm | 0.9 °C |
| CN(C)C(=O)Cn1cc(-c2nc(C3(c4ccc(-c5cnc(N)nc5)cc4)CC3)no2)cn1 | cell-free assay | – | competition with immobilised ligand | 1 µM | remaining binding | 100% |
| Cn1c2c(Cl)c(Cl)ccc2c2cn[nH]c(=O)c21 | thermal stability | – | DSF | 10 µM | ΔTm | 0.8 °C |
| CS(=O)(=O)CCNCc1ccc(-c2ccc3ncnc(Nc4ccc(OCc5cccc(F)c5)c(Cl)c4)c3c2)o1 | cell-free assay | – | – | 0.5 µM | remaining signal | 98.6% |
| Cn1c2c(c3ccc(Cl)c(Cl)c31)C(C#N)C1(CCN(C(=O)OC(C)(C)C)CC1)NC2=O (racemic) | thermal stability | – | DSF | 10 µM | ΔTm | 0 °C |
| O=C1Nc2ccc(Cl)cc2C1=Cc1cc(Cl)c(O)c(Cl)c1 | cell-free assay | – | – | 0.5 µM | remaining signal | 92.9% |
| C[C@@H]1CN(c2cc(-c3n[nH]c4ccc(OC5(C)CC5)cc34)ncn2)C[C@H](C)O1 | cell-free assay | – | competition with immobilised ligand | 0.1 µM | remaining binding | 100% |
| Cc1ccc(C(=O)NCc2ccsc2)cc1C#Cc1cn(C(C)C)c2ncnc(N)c12 | enzyme activity | inhibitor | – | 1 µM | activity vs control | 113% |
| CN1CCN(c2cnc3c(C4CCN(C(=O)c5ccc(OC(F)(F)F)cc5N)CC4)ncnc3c2)CC1 | cell-free assay | – | competition with immobilised ligand | 1 µM | remaining binding | 69% |
| Cc1ccc(NC(=O)c2ccc(CN3CCN(C)CC3)cc2)cc1Nc1nccc(-c2cccnc2)n1 | enzyme activity | inhibitor | – | 0.5 µM | activity vs control | 100% |
| N#Cc1ccc(Nc2ccc3[nH]c(=O)[nH]c3c2)c(Cl)c1 | cell-free assay | – | competition with immobilised ligand | 1 µM | remaining binding | 84% |
| Cc1sc(C(=O)NC2COC2)cc1-n1cc(NC(=O)Nc2c(F)cccc2Cl)cn1 | enzyme activity | inhibitor | – | 10 µM | remaining activity | 99.7% |
| CCS(=O)(=O)c1cc2cc(C[C@@](O)(CC(C)(C)c3ccc(F)cc3C(N)=O)C(F)(F)F)[nH]c2cn1 | cell-free assay | – | competition with immobilised ligand | 1 µM | remaining binding | 100% |
| CCCS(=O)(=O)Nc1ccc(F)c(C(=O)c2c[nH]c3ncc(-c4ccc(Cl)cc4)cc23)c1F | enzyme activity | inhibitor | – | 1 µM | inhibition | < 20% |
